Experimental data taken from ChEMBL document CHEMBL4052614, “Novel 3',5'-diprenylated chalcones inhibited the proliferation of cancer cells in vitro by inducing cell apoptosis and arresting cell cycle phase” (Eur J Med Chem, 2017).
Calls of active or inactive are those of the source. The rule behind the calls is not given here.

Assays:
PC-3 [1] = assay: Growth inhibition of human PC3 cells at 5 umol/L after 48 hrs by MTT assay relative to control; format: functional; details: for inhibition of growth at 5 µM: PC-3, 48 h, read-out: GI
In short: (§1)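 Cells kept in DMEM/10% FBS at 37 °C, 5% CO2, seeded at 4×10^3–8×10^3 cells/well, 24 h attachment, then 48 h with compound at 5 µmol/L. MTT (5 mg/mL solution) added for 4 h at 37 °C, formazan taken up in DMSO, A490 read. Percent inhibition as mean ± SD of three independent experiments. Doxorubicin as positive control.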

MDA-MB-231 = assay: Growth inhibition of human MDA-MB-231 cells at 5 umol/L after 48 hrs by MTT assay relative to control; format: functional; details: for inhibition of growth at 5 µM: MDA-MB-231, 48 h, read-out: GI; in short: as §1
HEL [2] = assay: Growth inhibition of HEL cells at 5 umol/L after 48 hrs by MTT assay relative to control; format: functional; details: Homo sapiens; for inhibition of growth at 5 µM: read-out: GI; in short: as §1
K562 [3] = assay: Growth inhibition of human K562 cells at 5 umol/L after 48 hrs by MTT assay relative to control; format: functional; details: for inhibition of growth at 5 µM: K562, 48 h, read-out: GI; in short: as §1
PC-3 [4] = assay: Cytotoxicity against human PC3 cells after 48 hrs by MTT assay; format: functional, cell-based; details: PC-3, 48 h
In short: (§2)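 Cells kept in DMEM/10% FBS at 37 °C, 5% CO2, seeded at 4×10^3–8×10^3 cells/well and left 24 h to adhere. Exposed 48 h to a range of concentrations. MTT (5 mg/mL solution) added for 4 h at 37 °C, formazan dissolved in DMSO, absorbance read at 490 nm. IC50 derived from concentration–inhibition relation. Doxorubicin as positive control.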

HEL [5] = assay: Cytotoxicity against HEL cells after 48 hrs by MTT assay; format: functional, cell-based; details: Homo sapiens; in short: as §2
K562 [6] = assay: Cytotoxicity against human K562 cells after 48 hrs by MTT assay; format: functional, cell-based; details: K562, 48 h; in short: as §2
HEL [7] = assay: Induction of apoptosis in HEL cells assessed as necrotic cells at 5 umol/L after 48 hrs by annexin V-FITC/propidium iodide staining based flow cytometry (reference value: 0.3 to 1%); format: functional, Homo sapiens
HEL [8] = assay: Induction of apoptosis in HEL cells assessed as necrotic cells at 10 umol/L after 48 hrs by annexin V-FITC/propidium iodide staining based flow cytometry (reference value: 0.3%); format: functional, Homo sapiens
HEL [9] = assay: Induction of morphological changes in HEL cells assessed as reduction in cell number at 5 umol/L after 48 hrs by inverted fluorescence microscopic analysis; format: functional, cell-based; details: Homo sapiens
In short: (§3)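 Cells cultured in DMEM/10% FBS at 37 °C, 5% CO2. Exposed 48 h to 5 µmol/L compound alongside DMSO controls. Morphology (cell number, rounding, spacing, apoptotic bodies, spindle shape) observed under an inverted microscope with CCD camera.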

HEL [10] = assay: Induction of apoptosis in HEL cells assessed as early apoptotic cells at 5 umol/L after 48 hrs by annexin V-FITC/propidium iodide staining based flow cytometry (reference value: 2.6 to 4.2%); format: functional, Homo sapiens
HEL [11] = assay: Induction of apoptosis in HEL cells assessed as late apoptotic cells at 5 umol/L after 48 hrs by annexin V-FITC/propidium iodide staining based flow cytometry (reference value: 1.6 to 3.3%); format: functional, Homo sapiens
HEL [12] = assay: Induction of apoptosis in HEL cells assessed as viable cells at 5 umol/L after 48 hrs by annexin V-FITC/propidium iodide staining based flow cytometry (reference value: 93.1 to 94%); format: functional; details: Homo sapiens, read-out: Activity
HEL [13] = assay: Induction of morphological changes in HEL cells assessed as formation of apoptotic bodies at 5 umol/L after 48 hrs by inverted fluorescence microscopic analysis; format: functional, cell-based; details: Homo sapiens; in short: as §3
HEL [14] = assay: Induction of apoptosis in HEL cells assessed as viable cells at 10 umol/L after 48 hrs by annexin V-FITC/propidium iodide staining based flow cytometry (reference value: 94%); format: functional; details: Homo sapiens, read-out: Activity
HEL [15] = assay: Induction of apoptosis in HEL cells assessed as early apoptotic cells at 10 umol/L after 48 hrs by annexin V-FITC/propidium iodide staining based flow cytometry (reference value: 4.2%); format: functional, Homo sapiens
HEL [16] = assay: Induction of apoptosis in HEL cells assessed as late apoptotic cells at 10 umol/L after 48 hrs by annexin V-FITC/propidium iodide staining based flow cytometry (reference value: 1.6%); format: functional, Homo sapiens
HEL [17] = assay: Cell cycle arrest in HEL cells assessed as decrease in G2 phase accumulation at 5 umol/L after 48 hrs by propidium iodide staining based flow cytometric method; format: functional; details: Homo sapiens
In short: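 Cells grown in DMEM with 10% FBS and penicillin/streptomycin at 37 °C, 5% CO2, and passaged at least 3 times after thawing. Treated 48 h at 5 µmol/L, DMSO-treated controls. Harvested by trypsin, PBS-washed, fixed in ice-cold ethanol, blocked 1 h at 4 °C in 5% BSA/PBS, RNase 1 µg/mL 30 min at 37 °C, PI 20 µg/mL final. Phase percentages read from PI histograms. Mean ± SD, three independent experiments.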

SMILES	inhibition of growth at 5 µM (PC-3 [1]) [%]	inhibition of growth at 5 µM (MDA-MB-231) [%]	growth inhibition (GI) (HEL [2])	growth inhibition (GI) (K562 [3])	inhibition of growth at 5 µM (HEL [2]) [%]	inhibition of growth at 5 µM (K562 [3]) [%]	also measured
C=CCOc1ccc(/C=C/C(=O)c2cc(CC=C(C)C)c(OC)c(CC=C(C)C)c2O)cc1OCC	13.4	27.7	inactive	inactive			
COc1ccc(/C=C/C(=O)c2cc(CC=C(C)C)c(OC)c(CC=C(C)C)c2O)cc1Cl	31.8	26.5			11.7	31.9	
COc1ccc(/C=C/C(=O)c2cc(CC=C(C)C)c(OC)c(CC=C(C)C)c2O)cc1	24.6	14.5			29.5	32	
COc1ccc(/C=C/C(=O)c2cc(CC=C(C)C)c(OC)c(CC=C(C)C)c2O)cc1OC	10.6	19	inactive			7.5	
COc1ccc(/C=C/C(=O)c2cc(CC=C(C)C)c(OC)c(CC=C(C)C)c2O)cc1Br	20.9	30.2	inactive			18.9	
CCOc1cc(/C=C/C(=O)c2cc(CC=C(C)C)c(OC)c(CC=C(C)C)c2O)ccc1OC(=O)c1ccco1	12.7		inactive	inactive			growth inhibition (GI) (MDA-MB-231): inactive
COc1cc(/C=C/C(=O)c2cc(CC=C(C)C)c(OC)c(CC=C(C)C)c2O)ccc1OC(=O)c1ccc(N(C)C)cc1	36.5	38.5	inactive			8.1	
CCOc1cc(/C=C/C(=O)c2cc(CC=C(C)C)c(OC)c(CC=C(C)C)c2O)ccc1O	25.6	33.5			12.7	10.2	
COc1cc(/C=C/C(=O)c2cc(CC=C(C)C)c(OC)c(CC=C(C)C)c2O)cc(OC)c1OC	15	26.2		inactive	23.6		
CCOc1cc(/C=C/C(=O)c2cc(CC=C(C)C)c(OC)c(CC=C(C)C)c2O)ccc1OC(=O)c1ccc(Cl)s1	34.3		inactive	inactive			growth inhibition (GI) (MDA-MB-231): inactive
COc1cccc2c1C(=O)c1c(O)c3c(c(O)c1C2=O)C[C@@](O)(C(=O)CO)C[C@@H]3O[C@H]1C[C@H](N)[C@H](O)[C@H](C)O1 [DOXORUBICIN]	89.7	87.1			89.2	90.6	IC50 (PC-3 [4]): 2.63 µM; IC50 (HEL [5]): 2.13 µM; IC50 (K562 [6]): 2.41 µM
COc1ccc(/C=C/C(=O)c2cc(CC=C(C)C)c(OC)c(CC=C(C)C)c2O)cc1[N+](=O)[O-]	21.2	23.4			85.4	23	Activity (HEL [7]): 0.8%; Activity (HEL [8]): 10.1%; Activity (HEL [9]): Active; Activity (HEL [10]): 5.3%; Activity (HEL [11]): 3.9%; viability at 5 µM (HEL [12]): 90%; Activity (HEL [5]): Dose-dependent effect; IC50 (HEL [5]): 4.35 µM; Activity (HEL [13]): inactive; viability at 10 µM (HEL [14]): 30.6%; Activity (HEL [15]): 11.6%; Activity (HEL [16]): 47.6%; Activity (HEL [17]): Active
COc1cc(/C=C/C(=O)c2cc(CC=C(C)C)c(OC)c(CC=C(C)C)c2O)ccc1OC(=O)Cc1cc2ccccc2[nH]1	29.9	28.3	inactive	inactive			
CCOc1cc(/C=C/C(=O)c2cc(CC=C(C)C)c(OC)c(CC=C(C)C)c2O)ccc1OCOC	13.1	29.9		inactive	6.3		
COc1cc(/C=C/C(=O)c2cc(CC=C(C)C)c(OC)c(CC=C(C)C)c2O)ccc1OC(=O)c1ccc(C)s1	19.2	19.6	inactive			6.3	
COc1c(CC=C(C)C)cc(C(=O)/C=C/c2cccn2C)c(O)c1CC=C(C)C	11.7	33.8	inactive			9.9	
COCOc1ccc(/C=C/C(=O)c2cc(CC=C(C)C)c(OC)c(CC=C(C)C)c2O)cc1OC	17.3	14	inactive			3.9	
CCOc1cc(/C=C/C(=O)c2cc(CC=C(C)C)c(OC)c(CC=C(C)C)c2O)ccc1OC(=O)c1cccs1	21.4	7.4		inactive	4		
COc1ccc(/C=C/C(=O)c2cc(CC=C(C)C)c(OC)c(CC=C(C)C)c2O)cc1F		12.1			12.3	19.3	growth inhibition (GI) (PC-3 [1]): inactive
CCOc1cc(/C=C/C(=O)c2cc(CC=C(C)C)c(OC)c(CC=C(C)C)c2O)ccc1OC(=O)/C=C/c1ccncc1	13.5		inactive	inactive			growth inhibition (GI) (MDA-MB-231): inactive
COc1cc(/C=C/C(=O)c2cc(CC=C(C)C)c(OC)c(CC=C(C)C)c2O)ccc1O	26	19.3		inactive	22.2		
COc1c(CC=C(C)C)cc(C(=O)/C=C/c2ccc(N(C)C)cc2)c(O)c1CC=C(C)C	11.6	21.5	inactive	inactive			
COc1cc(/C=C/C(=O)c2cc(CC=C(C)C)c(OC)c(CC=C(C)C)c2O)ccc1OC(=O)c1cccnc1	23			inactive	5.7		growth inhibition (GI) (MDA-MB-231): inactive
